Legend:
[1] = target: T1, Angiotensin-converting enzyme (Homo sapiens, UniProt P12821); experiment: Inhibition of recombinant human ACE C-domain expressed in CHO cells using Cbz-Phe-His-Leu as substrate preincubated for 15 mins followed by substrate addition and measured after 10 mins by fluorescence spectrophotometric analysis
Summary of the method: (§1)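 Fully glycosylated single-domain human ACE (C-domain D629, N-domain Δ36NJ) from CHO cells. Two-fold inhibitor dilution in 100 mM potassium phosphate pH 8.3, 300 mM NaCl, 10 μM ZnCl₂. Preincubation 15 min at 22 °C. 10 min at 37 °C, stopped with NaOH/o-phthalaldehyde, then HCl. Triplicates, n ≥ 2 independent experiments.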

Homo sapiens = species: Homo sapiens; experiment: Selectivity ratio of Ki for human ACE N-domain expressed in CHO cells to Ki for human ACE C-domain expressed in CHO cells; assay type: cell-based
Summary of the method: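 Ki for each ACE domain from IC50 by Cheng-Prusoff for competitive inhibition, Ki = IC50/(1 + [S]/Km). […] Ratio taken as N-domain Ki over C-domain Ki.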

[2] = target: T1, Angiotensin-converting enzyme; experiment: Inhibition of recombinant human ACE N-domain expressed in CHO cells using Cbz-Phe-His-Leu as substrate preincubated for 15 mins followed by substrate addition and measured after 10 mins by fluorescence spectrophotometric analysis; summary of the method: as §1
Neprilysin = Neprilysin (Homo sapiens, UniProt P08473); experiment: Inhibition of hGH-8His-NEP expressed in CHO cells preincubated for 15 mins followed by […] peptide substrate addition by fluorescence spectrophotometric analysis; assay type: cell-based
Summary of the method: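 Secreted glycosylated human NEP ectodomain (hGH-8His fusion) from CHO cells, purified by cobalt affinity. Two-fold inhibitor serial dilution in 50 mM Tris pH 8.3, 0.05% Brij-35, 300 mM NaCl, 10 μM ZnCl₂. Enzyme and inhibitor preincubated 15 min at 22 °C. […] Continuous fluorescence at ex 320/em 405 nm. Triplicates, n ≥ 2 independent experiments.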

Chain of Neprilysin (P08473 whole entry, the tested form may be a part): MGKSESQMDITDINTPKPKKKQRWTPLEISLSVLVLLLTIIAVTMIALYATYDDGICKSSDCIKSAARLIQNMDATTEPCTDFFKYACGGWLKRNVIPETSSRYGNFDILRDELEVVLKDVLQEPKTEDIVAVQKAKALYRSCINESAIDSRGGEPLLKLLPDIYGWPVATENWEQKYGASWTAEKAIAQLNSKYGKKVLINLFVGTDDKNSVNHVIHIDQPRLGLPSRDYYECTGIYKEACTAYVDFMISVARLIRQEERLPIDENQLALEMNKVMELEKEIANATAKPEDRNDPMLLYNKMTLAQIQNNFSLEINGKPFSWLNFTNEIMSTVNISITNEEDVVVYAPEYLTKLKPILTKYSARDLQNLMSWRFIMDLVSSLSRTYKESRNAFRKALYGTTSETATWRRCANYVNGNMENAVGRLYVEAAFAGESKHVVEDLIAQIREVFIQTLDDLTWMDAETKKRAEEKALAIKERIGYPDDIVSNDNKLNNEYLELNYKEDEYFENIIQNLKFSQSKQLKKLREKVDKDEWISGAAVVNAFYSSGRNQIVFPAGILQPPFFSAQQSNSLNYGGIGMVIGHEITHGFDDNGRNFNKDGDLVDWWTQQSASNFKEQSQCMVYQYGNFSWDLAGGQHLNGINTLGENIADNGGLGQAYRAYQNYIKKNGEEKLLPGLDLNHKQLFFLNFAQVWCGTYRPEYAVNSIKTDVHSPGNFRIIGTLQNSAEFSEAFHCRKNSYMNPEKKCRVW
T1 sequence (P12821 whole entry): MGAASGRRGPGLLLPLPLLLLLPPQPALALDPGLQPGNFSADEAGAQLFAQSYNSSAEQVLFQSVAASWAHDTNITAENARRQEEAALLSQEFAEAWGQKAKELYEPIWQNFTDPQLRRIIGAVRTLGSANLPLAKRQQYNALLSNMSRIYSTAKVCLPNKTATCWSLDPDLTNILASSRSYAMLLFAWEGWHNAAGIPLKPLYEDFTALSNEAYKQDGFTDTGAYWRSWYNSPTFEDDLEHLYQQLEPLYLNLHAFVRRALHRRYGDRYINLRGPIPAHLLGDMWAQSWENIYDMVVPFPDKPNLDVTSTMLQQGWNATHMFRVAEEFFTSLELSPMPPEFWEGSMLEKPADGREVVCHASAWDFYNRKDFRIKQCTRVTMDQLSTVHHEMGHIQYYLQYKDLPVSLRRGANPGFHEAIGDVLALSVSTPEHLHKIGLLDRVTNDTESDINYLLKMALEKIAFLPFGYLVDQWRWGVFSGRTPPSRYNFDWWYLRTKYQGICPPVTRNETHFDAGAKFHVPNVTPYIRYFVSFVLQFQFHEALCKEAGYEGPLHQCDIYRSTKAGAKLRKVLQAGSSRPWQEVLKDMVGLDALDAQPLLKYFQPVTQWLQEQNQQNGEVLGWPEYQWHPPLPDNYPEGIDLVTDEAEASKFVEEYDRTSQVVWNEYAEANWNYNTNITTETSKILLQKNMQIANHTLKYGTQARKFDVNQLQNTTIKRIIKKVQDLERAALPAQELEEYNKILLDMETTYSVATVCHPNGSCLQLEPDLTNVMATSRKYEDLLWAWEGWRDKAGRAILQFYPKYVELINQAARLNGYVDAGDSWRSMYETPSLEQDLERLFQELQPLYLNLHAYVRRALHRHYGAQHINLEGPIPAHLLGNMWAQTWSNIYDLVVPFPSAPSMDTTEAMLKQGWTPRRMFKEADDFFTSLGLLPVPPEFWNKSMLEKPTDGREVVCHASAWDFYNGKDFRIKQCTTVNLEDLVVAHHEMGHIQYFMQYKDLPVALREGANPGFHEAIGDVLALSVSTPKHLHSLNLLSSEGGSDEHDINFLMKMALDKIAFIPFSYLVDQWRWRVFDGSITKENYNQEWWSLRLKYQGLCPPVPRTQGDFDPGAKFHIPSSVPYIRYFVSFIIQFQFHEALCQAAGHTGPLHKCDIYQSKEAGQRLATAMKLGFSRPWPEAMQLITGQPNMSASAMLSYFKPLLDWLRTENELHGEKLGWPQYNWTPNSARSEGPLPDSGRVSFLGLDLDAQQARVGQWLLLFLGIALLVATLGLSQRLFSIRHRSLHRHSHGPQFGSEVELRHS

Row | Ki [1] | Ki [2] | Ki (Neprilysin) | SMILES | Ratio Ki (Homo sapiens)
1 | 100 nM | 3790 nM | 19 µM | CCCC[C@H](N[C@@H](CCc1ccccc1)C(=O)O)C(=O)N[C@@H](Cc1c[nH]c2ccccc12)C(=O)O | 37
2 | 440 nM | 3400 nM | > 50 µM | Cc1ccc([C@H]2CC[C@@H](C(=O)O)N2C(=O)CN[C@@H](CCc2ccccc2)C(=O)O)cc1 | 8
3 | 9 nM | 1700 nM | > 150 µM | NCCCC[C@H](N[C@@H](CCc1ccccc1)C(=O)O)C(=O)N[C@@H](Cc1c[nH]c2ccccc12)C(=O)O | 189
4 | 35 nM | 120 nM | 0.6 µM | CCCC[C@H](N[C@@H](CCc1ccccc1)C(=O)O)C(=O)N[C@@H](Cc1ccc(O)cc1)C(=O)O | 3.5

From ChEMBL document CHEMBL5038663, “Probing the Requirements for Dual Angiotensin-Converting Enzyme C-Domain Selective/Neprilysin Inhibition” (J Med Chem, 2022)
